Test results taken from ChEMBL document CHEMBL3739303, “Targeting the Src Homology 2 (SH2) Domain of Signal Transducer and Activator of Transcription 6 (STAT6) with Cell-Permeable, Phosphatase-Stable Phosphopeptide Mimics Potently Inhibits Tyr641 Phosphorylation and Transcriptional Activity” (J Med Chem, 2015).
pIC50: −log10 of the molar value. Peptide text beside a SMILES is read from it.

Target: T1, Signal transducer and activator of transcription 6 (Homo sapiens, UniProt P42226)
T1 sequence (P42226 whole entry): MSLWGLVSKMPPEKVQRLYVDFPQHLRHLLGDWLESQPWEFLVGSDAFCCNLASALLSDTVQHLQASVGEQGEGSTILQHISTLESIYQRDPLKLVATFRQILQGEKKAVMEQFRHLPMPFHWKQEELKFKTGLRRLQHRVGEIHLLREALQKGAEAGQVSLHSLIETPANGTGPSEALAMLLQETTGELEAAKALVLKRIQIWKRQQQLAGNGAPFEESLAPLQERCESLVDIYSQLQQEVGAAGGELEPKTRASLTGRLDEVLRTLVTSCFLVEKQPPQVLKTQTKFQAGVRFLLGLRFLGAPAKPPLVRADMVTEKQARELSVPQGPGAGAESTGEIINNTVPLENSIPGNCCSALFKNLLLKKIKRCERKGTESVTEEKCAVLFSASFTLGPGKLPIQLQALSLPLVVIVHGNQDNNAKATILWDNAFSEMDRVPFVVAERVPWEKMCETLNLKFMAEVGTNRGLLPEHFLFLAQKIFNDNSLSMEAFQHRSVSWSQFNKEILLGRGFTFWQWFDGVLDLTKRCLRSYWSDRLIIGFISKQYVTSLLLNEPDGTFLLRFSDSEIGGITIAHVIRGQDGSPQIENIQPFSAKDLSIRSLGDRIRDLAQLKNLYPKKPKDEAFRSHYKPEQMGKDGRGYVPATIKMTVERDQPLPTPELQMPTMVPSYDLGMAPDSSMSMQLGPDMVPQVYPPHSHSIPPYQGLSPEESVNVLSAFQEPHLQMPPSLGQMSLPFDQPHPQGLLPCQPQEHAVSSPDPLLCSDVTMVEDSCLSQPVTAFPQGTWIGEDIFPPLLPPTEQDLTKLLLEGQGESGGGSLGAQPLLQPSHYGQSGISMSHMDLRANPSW
Experiment: Inhibition of STAT6 (unknown origin) expressed in Escherichia coli using FAM-Ala-pTyr-Lys-ProPhe-Gln-Asp-Leu-Ile-NH2 as substrate by fluorescence polarization assay
Summary of the method: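 His6-tagged STAT6 construct (coiled-coil, DNA-binding, linker and SH2 domains), purified by nickel IMAC; competitive FP binding. STAT6 at 480 nM mixed with 20 nM FAM-labelled phosphopeptide probe, then equal volume of serially diluted peptides (from 200 μM) added. Buffer: 50 mM NaCl, 10 mM Hepes, 1 mM Na4EDTA, 2 mM DTT, 1% NP-40. mP plotted against log concentration; IC50 by nonlinear regression; triplicate, three probe preparations; mean ± SD.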

Compound | pIC50
CC(C)(C)[C@H](NC(=O)/C=C/c1ccc(OP(=O)(O)O)cc1)C(=O)N1CCC[C@H]1C(=O)N(c1ccccc1)c1ccc(I)cc1 | 7.36
C/C(=C\C(=O)N[C@H](C(=O)N(C)[C@@H](C)C(=O)N(C)c1ccccc1)C(C)(C)C)c1ccc(OP(=O)(O)O)cc1 | 6.32
CC(C)(C)[C@H](NC(=O)/C=C/c1ccc(OP(=O)(O)O)cc1)C(=O)N1CCC[C@H]1C(=O)Nc1ccccc1 | 5.90
NCCCC[C@H](NC(=O)/C=C/c1ccc(OP(=O)(O)O)cc1)C(=O)N1CCC[C@H]1C(=O)N[C@@H](Cc1ccccc1)C(N)=O | 5.07
CC(=O)N[C@@H](Cc1ccc(OP(=O)(O)O)cc1)C(=O)N[C@@H](CCCCN)C(=O)N1CCC[C@H]1C(=O)N[C@@H](Cc1ccccc1)C(=O)N[C@@H](CCC(N)=O)C(=O)N[C@@H](CC(=O)O)C(=O)N[C@@H](CC(C)C)C(N)=O (HELM PEPTIDE1{[ac].[O=C([C@H](Cc1ccc(OP(=O)(O)O)cc1)N[*:1])[*:2]].K.P.F.Q.D.L.[am]}$$$$V2.0) | 5.62
C/C(=C\C(=O)N[C@H](C(=O)N1CCCC1CCCCc1ccccc1)C(C)(C)C)c1ccc(OP(=O)(O)O)cc1 (stereo partly drawn) | 5.97
CC(=O)N[C@@H](Cc1ccc(OP(=O)(O)O)cc1)C(=O)N[C@@H](CCCCN)C(=O)N1CCC[C@H]1C(=O)N[C@@H](Cc1ccccc1)C(=O)N[C@@H](CCC(N)=O)C(=O)N[C@@H](CC(=O)O)C(N)=O (HELM PEPTIDE1{[ac].[O=C([C@H](Cc1ccc(OP(=O)(O)O)cc1)N[*:1])[*:2]].K.P.F.Q.D.[am]}$$$$V2.0) | 5.35
C/C(=C\C(=O)N[C@H](C(=O)N1CCCC1CN(C)c1ccccc1)C(C)(C)C)c1ccc(OP(=O)(O)O)cc1 (stereo partly drawn) | 6.39
C/C(=C\C(=O)N[C@H](C(=O)N1CCC[C@H]1C(=O)NCc1ccccc1)C(C)(C)C)c1ccc(OP(=O)(O)O)cc1 | 6.47
C/C(=C\C(=O)N[C@H](C(=O)N1CCC[C@H]1C(=O)NCCc1ccccc1)C(C)(C)C)c1ccc(OP(=O)(O)O)cc1 | 6.60
NCCCC[C@H](NC(=O)[C@H](Cc1ccc(OP(=O)(O)O)cc1)NC(=O)/C=C/c1ccccc1)C(=O)N1CCC[C@H]1C(=O)N[C@@H](Cc1ccccc1)C(N)=O (HELM PEPTIDE1{[O=C(/C=C/c1ccccc1)[*:2]].[O=C([C@H](Cc1ccc(OP(=O)(O)O)cc1)N[*:1])[*:2]].K.P.F.[am]}$$$$V2.0) | 5.18
C/C(=C\C(=O)N[C@H](C(=O)N1CCC[C@H]1C(=O)N(C)C)C(C)(C)C)c1ccc(OP(=O)(O)O)cc1 | 6.13
CC(=O)N[C@@H](Cc1ccc(OP(=O)(O)O)cc1)C(=O)N[C@@H](CCCCN)C(=O)N1CCC[C@H]1C(N)=O (HELM PEPTIDE1{[ac].[O=C([C@H](Cc1ccc(OP(=O)(O)O)cc1)N[*:1])[*:2]].K.P.[am]}$$$$V2.0) | 5.28
C/C(=C\C(=O)N[C@H](C(=O)N1CCCC1/C=C/c1ccccc1)C(C)(C)C)c1ccc(OP(=O)(O)O)cc1 (stereo partly drawn) | 5.46
CC(C)(C)[C@H](NC(=O)c1cc2cc(OP(=O)(O)O)ccc2[nH]1)C(=O)N1CCC[C@H]1C(=O)N(c1ccccc1)c1ccc(I)cc1 | 6.85
C/C(=C\C(=O)N[C@H](C(=O)N1CCC[C@H]1C(=O)N(c1ccccc1)c1ccc(I)cc1)C(C)(C)C)c1ccc(OP(=O)(O)O)cc1 | 7.55
C/C(=C\C(=O)N[C@H](C(=O)N1CCC[C@H]1C(=O)N(C)c1ccccc1)C(C)(C)C)c1ccc(OP(=O)(O)O)cc1 | 6.92
CC(=O)N[C@@H](Cc1ccc(OP(=O)(O)O)cc1)C(=O)N[C@@H](CCCCN)C(=O)N1CCC[C@H]1C(=O)N[C@@H](Cc1ccccc1)C(=O)N[C@@H](CCC(N)=O)C(N)=O (HELM PEPTIDE1{[ac].[O=C([C@H](Cc1ccc(OP(=O)(O)O)cc1)N[*:1])[*:2]].K.P.F.Q.[am]}$$$$V2.0) | 5.38
C/C(=C\C(=O)N[C@H](C(=O)N1CCCC1/C=C/CCc1ccccc1)C(C)(C)C)c1ccc(OP(=O)(O)O)cc1 (stereo partly drawn) | 6.27
CC(=O)N[C@@H](Cc1ccc(OP(=O)(O)O)cc1)C(=O)N[C@@H](CCCCN)C(=O)N1CCC[C@H]1C(=O)N[C@@H](Cc1ccccc1)C(N)=O (HELM PEPTIDE1{[ac].[O=C([C@H](Cc1ccc(OP(=O)(O)O)cc1)N[*:1])[*:2]].K.P.F.[am]}$$$$V2.0) | 5.21
CN(C(=O)[C@@H]1CCCN1C(=O)[C@@H](NC(=O)/C=C/c1ccc(OP(=O)(O)O)cc1)C(C)(C)C)c1ccccc1 | 6.06
C/C(=C\C(=O)N[C@H](C(=O)N(C)CC(=O)N(C)c1ccccc1)C(C)(C)C)c1ccc(OP(=O)(O)O)cc1 | 6.57
CC[C@H](C)[C@H](NC(=O)[C@H](CC(C)C)NC(=O)[C@H](CC(=O)O)NC(=O)[C@H](CCC(N)=O)NC(=O)[C@H](Cc1ccccc1)NC(=O)[C@@H]1CCCN1C(=O)[C@H](CCCCN)NC(=O)[C@H](Cc1ccc(OP(=O)(O)O)cc1)NC(C)=O)C(N)=O (HELM PEPTIDE1{[ac].[O=C([C@H](Cc1ccc(OP(=O)(O)O)cc1)N[*:1])[*:2]].K.P.F.Q.D.L.I.[am]}$$$$V2.0) | 5.74
